Bioassay records (PubChem BioAssay)
This is a sample that favours compounds with a hit; in the whole collection about 4.5% have one here.
MrgX1 antag – antagonists of human MrgX1 receptor, primary screen, HEK293 cells, Fluo-4 calcium flux; Mas-related G-protein coupled receptor member X1 (Homo sapiens), Q96LB2; BAM8-22 antagonism; hits give low values; B-score at 10 µM; 310,000 tested, 1.3% active; AID 588676, 2011;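 active = calcium-response B-score plate-corrected more than 3 library SD below zero, starting fluorescence within 5 deviations, no agonist response on first addition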;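 note: peak minus trough fluorescence over baseline after final BAM8-22 challenge near maximal dose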
RGS4 inh – RGS4 inhibitors, primary screen, cell-based, HEK293 M3R inducible RGS4, calcium flux; 310,000 tested, 0.45% active; B-score at 10 µM; Regulator of G-protein signaling 4 (Homo sapiens), P49798; Fluo-4 calcium flux; hits give high values; triggered by carbachol at its EC20;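 active = B-score, a plate-corrected calcium signal, over three deviations above library mean, with baseline fluorescence within five deviations of library mean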;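 note: RGS4 expression induced by doxycycline in cells with stable M3 receptor; B-score is computed from the integrated fluorescence ratio over baseline after carbachol; higher B-score means a larger calcium signal and so more RGS4 inhibition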
Target sequence (P49798 whole entry, looked up): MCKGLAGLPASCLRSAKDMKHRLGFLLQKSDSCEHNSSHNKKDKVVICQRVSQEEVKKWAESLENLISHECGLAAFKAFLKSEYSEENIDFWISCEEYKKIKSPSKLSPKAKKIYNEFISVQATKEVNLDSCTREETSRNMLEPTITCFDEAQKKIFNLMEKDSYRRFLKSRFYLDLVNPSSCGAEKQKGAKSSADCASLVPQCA
MrgX1 ag – agonists of human MrgX1 receptor, primary screen, HEK293 cells, Fluo-4 calcium flux; Fluo-4 calcium fluorescence, agonist mode; hits give high values; B-score at 10 µM; Mas-related G-protein coupled receptor member X1 (Homo sapiens), Q96LB2; 310,000 tested, 0.44% active;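 active = calcium response B-score plate-corrected fluorescence ratio at least 3 library SD, with starting fluorescence B-score inside 5 SD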
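Test system: Stable human MrgX1 HEK293 cell line | Schedule: Overnight plating before 1 h dye loading | Read-out basis: Baseline-normalised fluorescence change ratio, B-scored | Detection: Kinetic calcium dye fluorescence, Fluo-4 NW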
RGS4 act – RGS4 potentiators or activators, primary screen, cell-based, HEK293 M3R inducible RGS4, calcium flux. carbachol calcium flux Fluo4; hits give low values. B-score at 10 µM. 310,000 tested, 0.92% active;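 active = B-score of the integrated calcium signal more than 4 SD below the library mean, with starting fluorescence not abnormally high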;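 note: negative B-score means reduced calcium response which marks RGS4 activation or potentiation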
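System – HEK293 FlpIn-TREx cells, stable M3R, doxycycline-inducible RGS4 · Reagent – ECmax carbachol challenge · Times – compound preincubation 20 min at room temperature before agonist · Technique – Fluo4 fluorescence kinetic imaging of calcium · Measure – B score of integrated Fluo4 ratio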
MrgX1 PAM – positive allosteric modulators of MrgX1, primary screen, HEK293 cells, Fluo-4 calcium flux | 310,000 tested, 0.63% active | AID 588675, 2011 | FDSS; hits give high values | Mas-related G-protein coupled receptor member X1 (Homo sapiens), Q96LB2 | B-score at 10 µM;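 active = plate-corrected calcium response at least 3 library SD above typical, normal starting fluorescence, not activating the receptor alone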;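 note: compound read alongside a low EC10 to EC30 dose of BAM8-22 agonist; peak minus trough fluorescence over baseline measured at the second addition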
PHOSPHO1 inh – PubChem AID 1565; Phosphoethanolamine/phosphocholine phosphatase (Homo sapiens), Q8TCT1; recombinant PHOSPHO1, absorbance phosphatase assay; inhibition, % at 13.3 µM; 290,000 tested, 1.1% active; in the data active = inhibition above about 60%
Target sequence (Q8TCT1 whole entry, looked up): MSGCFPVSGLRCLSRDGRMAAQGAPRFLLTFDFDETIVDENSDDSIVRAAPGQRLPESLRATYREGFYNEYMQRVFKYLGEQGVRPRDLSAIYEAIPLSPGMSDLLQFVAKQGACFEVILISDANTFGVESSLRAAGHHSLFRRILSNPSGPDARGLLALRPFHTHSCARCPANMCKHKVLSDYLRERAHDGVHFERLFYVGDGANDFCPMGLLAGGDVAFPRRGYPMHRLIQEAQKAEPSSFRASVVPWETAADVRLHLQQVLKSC
* = called active by the depositor; i = inactive; nt = not tested or not shown.

SMILES	MrgX1 antag	RGS4 inh	MrgX1 ag	RGS4 act	MrgX1 PAM	PHOSPHO1 inh
CCC(=O)NC(=S)NNC(=O)c1ccc(O)cc1	i	i	i	i	i	81*
C#CCOc1c(/C=C\c2nc(O)c([N+](=O)[O-])c(=O)[nH]2)cc(Br)cc1OC	i	i	i	i	i	14
O=C(c1ccco1)N1CCN(c2ccc(N3CCCCC3)nn2)CC1	i	i	i	i	i	nt
O=C(CSc1nccn1-c1ccc(Cl)cc1)Nc1ccc2c(c1)OCO2	i	i	i	i	i	89*
Cc1ccccc1OCC(=O)NNC(=O)CSc1nc(N)cc(N)n1	i	i	i	i	i	-68
CN(C)CCNC(=O)CCn1nc(-c2ccc(Cl)cc2)ccc1=O	i	i	i	i	i	29
Cc1cc(C)nc(SCC(=O)c2ccc([N+](=O)[O-])cc2)n1	-6.1*	i	i	i	i	14
C1CCC(c2nn3c(-c4n[nH]c5c4CCC5)nnc3s2)CC1	i	i	i	i	i	35
COc1ccc(C2NC(=S)NC3=C2CCc2cc(OC)ccc23)cc1 (stereo not drawn)	i	i	i	i	i	8
COc1cc(NC(=O)CCN2CCN(C/C=C/c3ccccc3)CC2)cc(OC)c1	i	i	i	i	i	14
CC(=O)c1ccc(O)c(CC=C(C)C)c1O	i	i	i	i	i	nt
Cc1nc2nc(-c3ccco3)[nH]n2c(=O)c1Cc1ccccc1	i	i	i	i	i	-4
O=C(c1ccc2c(=O)n(C3CCCC3)c(=S)[nH]c2c1)N1CCc2ccccc21	i	i	i	i	i	63*
CSc1nnc(NC(=O)CCc2ccccc2)s1	i	i	i	i	i	82*
CCN(CC)S(=O)(=O)c1ccc(Nc2nc3ccccc3n3nnnc23)cc1	-6.8*	i	i	i	14*	15
CC(OC(=O)/C=C/c1ccccc1)C(=O)N1CCc2ccccc21 (stereo not drawn)	i	i	i	i	i	nt
COc1ccc(-n2c(SC3CCOC3=O)nc3ccccc3c2=O)cc1OC (stereo not drawn)	i	i	i	i	i	66*
COC(=O)Cn1c(=NC(=O)c2nc3ccccc3s2)sc2cc(S(C)(=O)=O)ccc21	-5.2*	i	i	i	i	-8
Cc1ccc(NC(=O)CSc2nc3ccccc3c(=O)n2CCCN2CCCCC2)cc1C	i	i	i	i	i	11
Cc1cccn2cc(-c3c[nH]c4ccccc34)nc12	i	i	i	i	i	-10
CCN(CC)CCNC(=O)c1ccc(NC(=O)c2cn(-c3ccccc3)nc2-c2cccs2)cc1	i	i	i	-8.1*	i	28
CC1(C)CC(=O)C2=C(C1)OC1=C(C(=O)CC(C)(C)C1)C2c1ccc(O)cc1O	i	i	36*	i	i	31
COc1cccc(-n2c(COc3ccc(C)cc3)nnc2SCC(=O)O)c1	i	i	i	i	i	74*
COCCn1ccc2c(OCC(=O)NCc3ccc(C)cc3)cccc2c1=O	i	i	i	i	i	nt
CCCc1cc(=O)oc2cc(OC(C)C(=O)NCC3CCC(C(=O)O)CC3)ccc12 (stereo not drawn)	i	i	i	i	i	34
SMILES	MrgX1 antag	RGS4 inh	MrgX1 ag	RGS4 act	MrgX1 PAM	PHOSPHO1 inh
COc1ccc(CN(C)CC(=O)NC2CCCc3ccccc32)cc1OC (stereo not drawn)	i	i	i	i	i	-3
CCn1c(/C=C/c2ccc(F)cc2)nc2ccccc2c1=O	i	i	i	i	i	34
O=C(/C=C/c1ccccc1)c1ccc2c(c1)OCO2	i	i	i	i	i	16
CN(C)C(/C=C/Nc1ccc(C#N)cc1)=C(C#N)C#N	-5.2*	i	i	i	i	21
Cn1ccnc1SCC(=O)NC1CCCCC1	i	i	i	i	i	62*
CSc1sc2ccccc2[n+]1CCCS(=O)(=O)[O-]	i	i	i	i	i	89*
Nc1nc(-c2ccco2)c(-c2ccco2)s1	i	i	i	i	i	88*
CCN(CC)S(=O)(=O)c1cccc(-c2n[nH]c(=S)n2/N=C/c2ccc(Br)cc2)c1	i	i	i	i	i	70*
COc1ccc(CC(=O)NCC2CCCN(Cc3cccc(SC)c3)C2)cc1 (stereo not drawn)	i	i	i	i	i	61*
Cc1cc(=O)oc2c(C)c(OC(C)C(=O)NCCCN3CCOCC3)ccc12 (stereo not drawn)	i	i	i	i	i	64*
C=CCC1(CC=C)CCCN1C(=O)c1cc(COc2cccc(C(F)(F)F)c2)on1	i	i	i	i	i	61*
COc1ccc2c(c1)C(=O)N(c1ccc(C)cc1)C(=O)C2	-4.8*	i	i	i	i	12
CCOC(=O)CCCSc1nnc(CCCCCN2C(=O)c3cccc4cccc(c34)C2=O)o1	i	i	i	i	i	-3
O=C(Nc1ccc2ccccc2c1)N1CCCN(CCOc2ccccc2)CC1	i	i	i	i	i	30
Cc1ccc(C)c(OCC(=O)Nc2nc3ccc([N+](=O)[O-])cc3s2)c1	-7.2*	i	i	i	i	-7
Cc1cccnc1NC(=S)Nc1ccc(Br)cc1Cl	i	i	i	i	i	23
CCN(CC)c1ccc(NC(=O)c2cccc(C)c2)cc1S(=O)(=O)Nc1ccccc1OC	i	i	i	i	i	7
CCN(CC(=O)Nc1ccc2c(c1)OCCO2)C(=O)CC(NC(C)=O)c1ccccc1 (stereo not drawn)	-7.4*	i	i	i	i	nt
COc1ccc(S(=O)(=O)N2CCC(N3CCN(c4ccccc4OC)CC3)CC2)cc1	i	i	i	i	i	-3
Cc1cc(-c2ccccc2)nc2cc(C(=O)N(Cc3ccccc3)Cc3ccccc3)nn12	i	i	i	-7.9*	i	10
Cc1onc(-c2ccccc2Cl)c1C(=O)NC(=S)NCC(=O)c1ccccc1	i	i	i	i	i	63*
CCn1c(C)c(C(C)=O)c(N2CCN(c3cccc(Cl)c3)CC2)nc1=S	i	i	i	i	i	76*
